Laboratory results reported in ChEMBL document CHEMBL4308914, “Discovery of potent, low-absorbable sodium-dependent glucose cotransporter 1 (SGLT1) inhibitor SGL5213 for type 2 diabetes treatment” (Bioorg Med Chem, 2019).
pIC50: −log10 of the molar value.

Legend:
[1] = target: T1, Sodium/glucose cotransporter 2 (Homo sapiens, UniProt P31639); test: Inhibition of human SGLT2 expressed in CHOK1 cells assessed as reduction in sodium-dependent glucose uptake after 1 hr in presence of [14C]-methyl-alpha -D-glucopyranoside by microbeta counting method; assay type: cell-based
T1 sequence (P31639 whole entry): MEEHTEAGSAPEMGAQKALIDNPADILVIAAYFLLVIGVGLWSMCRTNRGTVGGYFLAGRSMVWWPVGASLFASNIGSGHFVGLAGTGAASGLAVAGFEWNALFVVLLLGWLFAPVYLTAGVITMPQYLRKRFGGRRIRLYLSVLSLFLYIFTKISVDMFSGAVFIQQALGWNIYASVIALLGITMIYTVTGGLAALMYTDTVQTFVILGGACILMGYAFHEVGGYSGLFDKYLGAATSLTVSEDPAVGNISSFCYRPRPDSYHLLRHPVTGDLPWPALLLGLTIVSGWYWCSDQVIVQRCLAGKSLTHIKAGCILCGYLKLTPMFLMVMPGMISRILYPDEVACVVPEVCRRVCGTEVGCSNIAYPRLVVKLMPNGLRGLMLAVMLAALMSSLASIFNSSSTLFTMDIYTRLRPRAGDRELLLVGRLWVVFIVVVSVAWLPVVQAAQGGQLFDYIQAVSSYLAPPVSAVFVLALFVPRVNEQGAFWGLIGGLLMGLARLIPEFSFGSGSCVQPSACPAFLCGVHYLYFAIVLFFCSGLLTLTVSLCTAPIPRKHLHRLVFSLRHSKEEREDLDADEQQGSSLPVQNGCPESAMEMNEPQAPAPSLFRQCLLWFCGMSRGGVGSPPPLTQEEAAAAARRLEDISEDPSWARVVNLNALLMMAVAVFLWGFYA
Procedure, shortened: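 Human SGLT2 stably expressed in CHO-K1 cells; 20 min Na-free choline pretreatment, then Na+ uptake buffer pH 7.4 with 1 mM methyl-α-D-glucopyranoside containing [14C] label plus compound, 1 h at 37 °C. Washed, NaOH lysis, scintillation counting; Na-free buffer for background. IC50 from six concentrations relative to uninhibited uptake; mean of at least two experiments.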

[2] = target: T2, Sodium/glucose cotransporter 1 (Homo sapiens, UniProt P13866); test: Inhibition of human SGLT1 expressed in CHOK1 cells assessed as reduction in sodium-dependent glucose uptake after 30 mins in presence of [14C]-methyl-alpha -D-glucopyranoside by microbeta counting method; assay type: cell-based
T2 sequence (P13866 whole entry): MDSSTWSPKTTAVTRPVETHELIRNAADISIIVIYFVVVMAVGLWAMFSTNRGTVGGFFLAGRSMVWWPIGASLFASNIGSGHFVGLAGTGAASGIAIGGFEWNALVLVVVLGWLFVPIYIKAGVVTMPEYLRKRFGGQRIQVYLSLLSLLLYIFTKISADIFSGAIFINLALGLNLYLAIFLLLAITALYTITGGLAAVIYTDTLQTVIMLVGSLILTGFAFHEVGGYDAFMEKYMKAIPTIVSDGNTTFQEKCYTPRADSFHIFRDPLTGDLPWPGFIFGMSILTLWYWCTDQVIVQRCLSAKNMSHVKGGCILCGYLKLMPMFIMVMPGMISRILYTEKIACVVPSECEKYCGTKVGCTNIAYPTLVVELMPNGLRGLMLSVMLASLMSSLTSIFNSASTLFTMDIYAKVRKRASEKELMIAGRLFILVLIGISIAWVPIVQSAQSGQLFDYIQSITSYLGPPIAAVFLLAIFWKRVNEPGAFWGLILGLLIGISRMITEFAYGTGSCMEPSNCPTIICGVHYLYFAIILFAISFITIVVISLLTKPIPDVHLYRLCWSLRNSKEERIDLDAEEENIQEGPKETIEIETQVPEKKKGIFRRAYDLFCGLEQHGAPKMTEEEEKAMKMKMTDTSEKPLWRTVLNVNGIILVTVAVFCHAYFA
Procedure, shortened: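 CHO-K1 cells stably expressing human SGLT1, preincubated 20 min in Na-free choline buffer (pH 7.4). Uptake buffer (140 mM NaCl, HEPES/Tris pH 7.4) with 0.1 mM methyl-α-D-glucopyranoside plus [14C] tracer and test compound, 30 min at 37 °C. Cells washed, lysed in NaOH, radioactivity counted. Choline-for-Na buffer as background. Six concentrations; IC50 vs untreated control; mean of at least two experiments.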

[3] = Permeability of the compound at pH 7.4 by PAMPA assay; assay type: ADME; conditions: read-out: permeability
Procedure, shortened: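 PAMPA at pH 7.4: filter coated with GIT-0 lipid; donor compartment holds compound in universal buffer at 25 μM or 5 μM; permeability reported as ×10⁻⁶ cm/s.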

[4] = Drug uptake in Sprague-Dawley rat kidney at 0.3 mg/kg, iv administered as single dose after 72 hrs by LCMS analysis; assay type: ADME, organism-based; conditions: read-out: Drug uptake
Procedure, shortened: (§1)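 Fasted male SD rats given single i.v. dose in saline; animals euthanized at 2, 24 and 72 h, kidneys homogenized in purified water and unchanged drug measured by LC-MS/MS (ng/g tissue). Mean ± SD of three animals; 72 h level also expressed relative to 2 h value.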

[5] = Drug uptake in Sprague-Dawley rat kidney at 0.3 mg/kg, iv administered as single dose after 2 hrs by LCMS analysis; assay type: ADME, organism-based; conditions: read-out: Drug uptake; procedure, shortened: as §1
[6] = Drug uptake in Sprague-Dawley rat kidney at 0.3 mg/kg, iv administered as single dose after 24 hrs by LCMS analysis; assay type: ADME, organism-based; conditions: read-out: Drug uptake; procedure, shortened: as §1
[7] = Drug excretion in bile duct cannulated Sprague-Dawley rat urine at 2 mg/kg, iv administered as single dose after 24 hrs by LCMS analysis; assay type: ADME, organism-based; conditions: read-out: Drug excretion
Procedure, shortened: (§2)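 Bile duct-cannulated SD rats given single i.v. dose in saline; urine and bile collected over 24 h. Unchanged drug quantified by LC-MS/MS and expressed as cumulative % of dose; mean ± SD of three animals.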

[8] = Drug uptake in Sprague-Dawley rat kidney assessed as unchanged drug level at 0.3 mg/kg, iv administered as single dose after 72 hrs by LCMS analysis relative to control; assay type: ADME, organism-based; conditions: in vivo; procedure, shortened: as §1
[9] = Drug excretion in bile duct cannulated Sprague-Dawley rat bile at 2 mg/kg, iv administered as single dose after 24 hrs by LCMS analysis; assay type: ADME, organism-based; conditions: read-out: Drug excretion; procedure, shortened: as §2

Compound	pIC50 [1]	pIC50 [2]	other results
COc1cc(C(C)C)c(Cc2ccc(/C=C/C(C)(C)C(=O)NC(C)(C)CO)cc2)cc1[C@@H]1O[C@H](CO)[C@@H](O)[C@H](O)[C@H]1O	7.47	7.44	Papp [3]: 1.8 ×10⁻⁶ cm/s
COc1cc(/C=C/C(C)(C)C(=O)NC(C)(C)CO)ccc1Cc1cc([C@@H]2O[C@H](CO)[C@@H](O)[C@H](O)[C@H]2O)c(C)cc1C	6.10	5.93	–
Cc1cc(O)c([C@@H]2O[C@H](CO)[C@@H](O)[C@H](O)[C@H]2O)cc1Cc1ccc(CCNC(=O)NC(CO)(CO)CO)cc1	–	–	concentration at 72 h [4]: 803 ng/g; concentration at 2 h [5]: 1900 ng/g; concentration at 24 h [6]: 1110 ng/g; dose excreted at 24 h [7]: 36.2%; Drug uptake [8]: 42%; dose excreted at 24 h [9]: 30.2%
Cc1cc(C)c([C@@H]2O[C@H](CO)[C@@H](O)[C@H](O)[C@H]2O)cc1Cc1ccc(/C=C/C(C)(C)C(=O)NC(C)(C)CO)cc1	8.00	7.66	–
Cc1cc(C)c([C@@H]2O[C@H](CO)[C@@H](O)[C@H](O)[C@H]2O)cc1Cc1ccc(/C=C/C(C)(C)C(=O)NC(C)(C)CO)cc1C(C)C	5.67	4.90	–
Cc1cc(O)c([C@@H]2O[C@H](CO)[C@@H](O)[C@H](O)[C@H]2O)cc1Cc1ccc(/C=C/C(C)(C)C(=O)NC(C)(C)CO)cc1	–	7.68	–
COc1cc(C(C)C)c(Cc2ccc(/C=C/C(C)(C)C(=O)NC(C)(C)CO)cc2C)cc1[C@@H]1O[C@H](CO)[C@@H](O)[C@H](O)[C@H]1O	6.45	7.13	–
Cc1cc(C)c([C@@H]2O[C@H](CO)[C@@H](O)[C@H](O)[C@H]2O)cc1Cc1ccc(/C=C/C(C)(C)C(=O)NC(C)(C)CO)cc1F	7.77	7.47	–
